The subject of test [1] is Mus musculus. Description: Antitumor activity against P-388 Leukemia in female BDF1 mice expressed as percent T/C at dose 50 mg/kg. The format is functional. In outline:
(§1)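 P-388 leukemia, 10⁶ cells implanted ip in BDF₁ mice, five per group. Test agents dissolved or suspended in 0.3% CMC-Na and dosed orally once daily for 9 days, beginning 1 day after implantation. Activity expressed as treated/control ratio of median survival time.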

The test system of test [2] is P388. Briefly: Percentage change in median survival time of P388 (leukemia) inoculated female mice following 25 mg/kg p.o. The conditions noted are these: route oral.
Test [3] has as its system Mus musculus. Briefly: Antitumor activity against P-388 Leukemia in female BDF1 mice expressed as percent T/C at dose 12.5 mg/kg. The format is functional. In outline: as §1
Test [4] concerns P388. Description: Percentage change in median survival time of P388 (leukemia) inoculated female mice following 100 mg/kg p.o. The settings on record: route oral.
The test system of test [5] is P388. Briefly: Percentage change in median survival time of P388 (leukemia) inoculated female mice following 200 mg/kg p.o. The settings on record: route oral.
Test [6] has as its system Mus musculus. Briefly: Antitumor activity against MH 134 cells in female C3H mice expressed as percent T/C at dose 100 mg/kg.
In test [7] the test system is Mus musculus. Briefly: Antitumor activity against Meth A cells in female Balb/c mice expressed as percent T/C at dose 50 mg/kg.
In test [8] the test system is Mus musculus. Briefly: Antitumor activity against L-1210 cells in female BDF1 mice expressed as percent T/C at dose 100 mg/kg. Format: functional. The gist of the method: (§2)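 L-1210 leukemia, 10⁶ cells implanted ip into BDF₁ mice (five females per group, 17–23 g). Compound dissolved or suspended in 0.3% CMC-Na, given orally once daily for 5 days starting 1 day after implantation. Activity taken as the ratio of median survival time, treated vs control.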

The test system of test [9] is Mus musculus. Description: Antitumor activity against L-1210 cells in female BDF1 mice expressed as percent T/C at dose 50 mg/kg. The format is functional. In outline:
as §2

For test [10], the system named is Mus musculus. Description: Antitumor activity against L-1210 cells in female BDF1 mice expressed as percent T/C at dose 200 mg/kg. Format: functional. The gist of the method: as §2
Test [11] deals with Mus musculus. Description: Antitumor activity against Meth A cells in female Balb/c mice expressed as percent T/C at dose 100 mg/kg.
The test system of test [12] is Mus musculus. Description: Antitumor activity against MH 134 cells in female C3H mice expressed as percent T/C at dose 200 mg/kg.
Test [13] relates to Mus musculus. Description: Antitumor activity against Meth A cells in female Balb/c mice expressed as percent T/C at dose 200 mg/kg.
Test [14] deals with Mus musculus. Briefly: Antitumor activity against L-1210 cells in female BDF1 mice expressed as percent T/C at dose 300 mg/kg. Format: functional. In outline:
as §2

For test [15], the system named is Mus musculus. Description: Antitumor activity against MH 134 cells in female C3H mice expressed as percent T/C at dose 50 mg/kg.
For test [16], the system named is P388. Briefly: Percentage change in median survival time of P388 (leukemia) inoculated female mice following 30 mg/kg p.o. The settings on record: route oral.
The subject of test [17] is Mus musculus. Description: Antitumor activity against L-1210 in female BDF1 mice expressed as percent T/C at dose 300 mg/kg. Format: functional. In outline: as §2
Test [18] relates to Mus musculus. Briefly: Antitumor activity against L-1210 in female BDF1 mice expressed as percent T/C at dose 200 mg/kg. Format: functional. In outline: as §2
The subject of test [19] is Mus musculus. Briefly: Antitumor activity against MH 134 cells in female C3H mice expressed as percent T/C at dose 200 mg/kg. The source holds these as a separate data set.
In test [20] the test system is Mus musculus. Description: Antitumor activity against MH 134 cells in female C3H mice expressed as percent T/C at dose 100 mg/kg. This is another data set of the same source.
The test system of test [21] is Mus musculus. Briefly: Antitumor activity against MH 134 cells in female C3H mice expressed as percent T/C at dose 50 mg/kg. This is another data set of the same source.
The subject of test [22] is Mus musculus. Description: Antitumor activity against L-1210 in female BDF1 mice expressed as percent T/C at dose 50 mg/kg. Format: functional. In outline: as §2
In test [23] the test system is Mus musculus. Briefly: Antitumor activity against L-1210 in female BDF1 mice expressed as percent T/C at dose 100 mg/kg. Format: functional. The gist of the method: as §2

The term T/C denotes the ratio of treated to control.

With `CCOC(=O)n1cc(F)c(=O)n(C(C)=O)c1=O`, the T/C in the test on Mus musculus [1] was found to be 115%; with P388 [2], 103%; in the test with Mus musculus [3] it was 94%; in the test with P388 [4] it was 59%.

As to `CC(=O)n1cc(F)c(=O)n(C(=O)c2ccccc2)c1=O`, the T/C in the test on Mus musculus [1] is 116%; with P388 [2] it was 108%; in the test on P388 [4], 144%; with P388 [5], 99%.

Take `CCC(=O)n1cc(F)c(=O)n(C(=O)c2ccccc2)c1=O`: the T/C in the test on Mus musculus [1] is listed as 119%; with P388 [2] it was 110%; in the test with P388 [4] it was 130%; in the test on P388 [5], 90%.

Regarding `CCOC(=O)n1cc(F)c(=O)n(C(=O)CC)c1=O`, the T/C was 112% in the test on Mus musculus [1], 105% in the test with P388 [2], 82% with P388 [4] and 52% with P388 [5].

Turning to `CCOC(=O)n1cc(F)c(=O)n(C(=O)c2ccccc2C)c1=O`, the T/C in the test on Mus musculus [1] is recorded as 125%; in the test with P388 [2] it was 112%; in the test on P388 [4], 127%; in the test with P388 [5] it was 164%.

Turning to `CCOC(=O)n1cc(F)c(=O)n(C(=O)c2ccccc2)c1=O`, the T/C with Mus musculus [1] is given as 116%; in the test with P388 [2], 103%; in the test with P388 [4], 123%; with P388 [5], 83%.

As to `O=C(OCc1ccccc1)n1c(=O)[nH]cc(F)c1=O`, the T/C stood at 101% in the test with Mus musculus [1], 110% in the test on P388 [4] and 96% with P388 [5].

In the case of `Cc1ccccc1C(=O)n1c(=O)c(F)cn(C(=O)Oc2ccccc2)c1=O`, the T/C was found to be 106% with Mus musculus [1], 100% in the test on P388 [2], 129% in the test with P388 [4] and 135% in the test on P388 [5].

As to `CCC(=O)n1cc(F)c(=O)n(C(=O)c2ccccc2C)c1=O`, the T/C in the test on Mus musculus [1] came to 112%; with P388 [2], 103%; in the test on P388 [4], 136%; in the test on P388 [5], 138%.

As for `CCCCCCC(=O)n1c(=O)c(F)cn(C(=O)OCC)c1=O`, the T/C is on record as 119% in the test with Mus musculus [1], 110% in the test on P388 [2], 118% with P388 [4] and 74% with P388 [5].

Turning to `Cc1ccccc1C(=O)n1c(=O)c(F)cn(C(=O)O[C@H]2CCC3(C)C(=CCC4[C@@H]3CCC3(C)[C@@H](C(C)CCCC(C)C)CC[C@@H]43)C2)c1=O` (stereo partly specified), the T/C in the test on Mus musculus [1] was found to be 98%; in the test on P388 [4], 100%; with P388 [5] it was 112%.

`Cc1ccccc1C(=O)n1c(=O)c(F)cn(C(=O)C(C)C)c1=O`: the T/C in the test on Mus musculus [1] was found to be 112%; with P388 [2], 110%; in the test with P388 [4], 116%; in the test with P388 [5], 169%.

Consider `CC(=O)n1cc(F)c(=O)n(C(=O)OCc2ccccc2)c1=O`, for which the T/C turned out to be 105% with Mus musculus [1], 116% with P388 [4] and 112% in the test on P388 [5].

On to `CC(=O)n1cc(F)c(=O)n(C(C)=O)c1=O`, for which the T/C was determined as 103% in the test with Mus musculus [1], 112% in the test with P388 [2], 103% in the test with Mus musculus [3] and 86% with P388 [4].

With `CC(=O)n1cc(F)c(=O)n(C(=O)c2ccccc2C)c1=O`, the T/C with Mus musculus [6] amounted to 43%; with Mus musculus [7] it was 71%; in the test with Mus musculus [8], 128%; in the test with Mus musculus [1], 111%; in the test with Mus musculus [9], 110%; in the test on Mus musculus [10], 136%. In addition, the T/C in the test on Mus musculus [11] turned out to be 58%; in the test on Mus musculus [12], 25%; in the test on P388 [2], 121%; in the test with P388 [4] it was 151%; with Mus musculus [13] it was 32%; in the test with Mus musculus [14], 167%. For the same compound, the T/C with P388 [5] is 121%; with Mus musculus [15] it was 61%.

As for `O=C(Oc1ccccc1)n1cc(F)c(=O)n(C(=O)c2ccccc2)c1=O`, the T/C is 112% with Mus musculus [1], 99% in the test with P388 [2], 119% with P388 [4] and 107% in the test with P388 [5].

As for `CCCCCCOC(=O)n1cc(F)c(=O)n(C(=O)c2ccccc2C)c1=O`, the T/C with Mus musculus [1] amounted to 106%; in the test on P388 [2] it was 100%; in the test with P388 [4], 96%; in the test on P388 [5] it was 147%.

In the case of `COC(=O)n1cc(F)c(=O)n(C(=O)c2ccccc2C)c1=O`, the T/C is recorded as 112% in the test on Mus musculus [1], 101% with P388 [2], 138% in the test on P388 [4] and 142% with P388 [5].

As to `Cc1ccccc1C(=O)n1c(=O)[nH]cc(F)c1=O`, the values for the T/C with Mus musculus [1], in the test on P388 [4] and with P388 [16] were 127%, 103% and 124%, respectively.

Take `CC(=O)n1c(=O)c(F)cn(C(=O)c2ccccc2C)c1=O`: the T/C in the test on Mus musculus [1] was 114%; in the test on P388 [2] it was 97%; with Mus musculus [3] it was 111%; in the test with P388 [4], 108%.

For `O=C(Oc1ccccc1)n1c(=O)[nH]cc(F)c1=O`, the T/C in the test with Mus musculus [1] turned out to be 101%; in the test with P388 [2] it was 112%; with Mus musculus [3] it was 97%; in the test on P388 [4] it was 83%.

In the case of `Cc1ccccc1C(=O)n1c(=O)c(F)cn(C(=O)OCc2ccccc2)c1=O`, the T/C in the test with Mus musculus [1] was 108%; in the test with P388 [4] it was 125%; with P388 [5] it was 110%.

For the compound `O=c1[nH]cc(F)c(=O)[nH]1` [FLUOROURACIL], the T/C is recorded as 76% in the test on Mus musculus [1], 135% in the test with P388 [2] and 127% with Mus musculus [3].

Take `O=c1[nH]c(=O)n(C2CCCO2)cc1F` (stereo unspecified) [TEGAFUR]: the T/C is recorded as 82% in the test on Mus musculus [7]; 104% in the test on Mus musculus [1]; 53% with Mus musculus [11]; 115% in the test on P388 [2]; 111% in the test with Mus musculus [3]; 102% in the test with Mus musculus [17]. The T/C worked out at 143% in the test on Mus musculus [18]; 136% in the test with P388 [4]; 57% with Mus musculus [19]; 58% with Mus musculus [20]; 19% with Mus musculus [13]; 70% in the test on Mus musculus [21]. Moreover, the values for the T/C with Mus musculus [22], with P388 [5] and with Mus musculus [23] were 110%, 106% and 124%, respectively.

These data come from ChEMBL document CHEMBL1121361, “Studies on the synthesis of chemotherapeutics. 10. Synthesis and antitumor activity of N-acyl- and N-(alkoxycarbonyl)-5-fluorouracil derivatives” (1980).
